Data on five compounds can be found in publication PMC11022290 (Clinical and Translational Science, 2024).

Read-outs that look alike come from different tables or passages of the source.

The subject of data set [1] is CYP2C:TG haplotype. The note with it: adults; cited from earlier work.
Data set [2] deals with CYP2C:TG haplotype. The settings on record: cited from earlier work.
Data set [3] concerns CYP2C:TG haplotype. Format: in vivo, human (children aged 6–21 years). In short, it runs like this: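 Children, fasted ≥4 h, received one proton pump inhibitor dose per visit. 12–14 serum samples were taken to 10 h post-dose and assayed by LC/MS/MS or reverse-phase HPLC. Clearance was dose/AUCtotal (AUClast + Cn/kel), weight-normalized. Genotyping was by TaqMan real-time PCR or NGS panel. Regression on CYP2C19*1 and *17 counts was compared with regression adding CYP2C:TG count. Outcomes were log-transformed as needed, with bootstrap 95% CI.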

Consider `CN(C)CCCC1(c2ccc(F)cc2)OCc2cc(C#N)ccc21` (stereo not drawn) [citalopram], for which the “impact of CYP2C:TG alleles on CYP2C19 PK or metabolic phenotype” value in data set [1] is reported as “No appreciable impact”.
`CN(C)CCC[C@@]1(c2ccc(F)cc2)OCc2cc(C#N)ccc21` [escitalopram]: the “metabolism associated with CYP2C:TG haplotype” value in data set [2] (activity similar to CYP2C19*17/*17 diplotype) is listed as “ultrarapid metabolism”. Also, in data set [2], the “CYP2C19 activity associated with CYP2C:TG haplotype, from serum concentrations” value was “increased CYP2C19 activity”.
As for `Cc1c(OCC(F)(F)F)ccnc1C[S+]([O-])c1nc2ccccc2[nH]1` (stereo not drawn) [lansoprazole], the “impact of the CYP2C:TG haplotype on the PK” value in data set [3] (PO) is recorded as “negligible”. Further, the “Scaled coefficient (95% CI) for CYP2C:TG allele count” value in data set [3] (outcome Cmax (adj) scaled to SD 1, oral) is 0.24–0.35.
With `COc1ccnc(C[S+]([O-])c2nc3ccc(OC(F)F)cc3[nH]2)c1OC` (stereo not drawn) [pantoprazole], the “impact of the CYP2C:TG haplotype on the PK” value in data set [3] (IV) and in data set [3] (PO) was “negligible” each time. The “Scaled coefficient (95% CI) for CYP2C:TG allele count” value in data set [3] (outcome Clearance (adj) scaled to SD 1, IV) is given as 0.24–0.35; in data set [3] (outcome Clearance scaled to SD 1, IV) it was 0.24–0.35; in data set [3] (outcome Cmax scaled to SD 1, oral), 0.24–0.35.
With `CN[C@H]1CC[C@@H](c2ccc(Cl)c(Cl)c2)c2ccccc21` [sertraline], the “impact of CYP2C:TG alleles on CYP2C19 PK or metabolic phenotype” value in data set [1] is given as “No appreciable impact”. Further, the “CYP2C19 activity associated with CYP2C:TG haplotype, from serum concentrations” value in data set [2] is reported as “increased CYP2C19 activity”.
